ChEMBL document CHEMBL1833886, “Synthesis and evaluation of furoxan-based nitric oxide-releasing derivatives of tetrahydroisoquinoline as anticancer and multidrug resistance reversal agents” (Bioorg Med Chem Lett, 2011)
Activity calls are given as the source filed them. The calls are words filed in the database; no cut-off is given here.

Legend:
[1] = Cytotoxicity against adriamycin-resistant human K562/A02 cells after 48 hrs by MTT assay; assay type: functional, cell-based; details: K562/A02, 48 h
Method in brief: (§1)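 K562 and adriamycin-selected K562/A02 cells in RPMI 1640 with 10% fetal calf serum, 37 °C, 5% CO2; kept drug-free >14 days before assay. Log-phase cells at 1 × 10⁵/mL in 96-well plates, exposed to a range of compound concentrations (DMSO stock, final DMSO ≤0.1%) for 48 h. MTT added during last 4 h, formazan in DMSO, read at 570 nm. Duplicate wells, ≥3 experiments. IC50 by Bliss method.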

[2] = test system: K562; test: Reversal of P-gp-mediated multidrug-resistance in human K562 cells at 10 uM after 48 hrs by MTT assay relative to adriamycin; assay type: cell-based
Method in brief: (§2)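 Cells at 3 × 10⁴/well received graded adriamycin plus test compound (final 10 µM), 48 h at 37 °C, 5% CO2, then MTT read-out at 570 nm. Adriamycin IC50 by Bliss method. Fold reversal = IC50 of adriamycin alone / IC50 with modulator. Student's t test versus no modulator, P < 0.05.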

[3] = test system: K562/A02; test: Reversal of P-gp-mediated multidrug-resistance in adriamycin-resistant human K562/A02 cells at 10 uM after 48 hrs by MTT assay relative to adriamycin; assay type: cell-based; method in brief: as §2
[4] = test system: K562; test: Cytotoxicity against human K562 cells after 48 hrs by MTT assay; assay type: functional, cell-based; details: K562, 48 h; method in brief: as §1
[5] = test system: K562/A02; test: Induction of NO production in adriamycin-resistant human K562/A02 cells at 10 uM after 24 hrs by Griess assay; assay type: functional, cell-based
Method in brief: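 K562/A02 cells (5 × 10⁶ per well) exposed in triplicate to 10 µM compound for 24 h, harvested and lysed. Lysates mixed with Griess reagent 30–300 min, absorbance at 570 nm. Nitrite/nitrate quantified against sodium nitrate standard curve; diluent-treated cells as background control. Mean SD of three separate experiments.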

[6] = test system: K562/A02; test: Inhibition of P-gp-mediated rhodamine-123 uptake in adriamycin-resistant human K562/A02 cells assessed as rhodamine-123 accumulation at 10 uM after 60 mins by flow cytometry; assay type: cell-based
Method in brief: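 Rhodamine123 uptake in K562/A02 cells followed by fluorescence after treatment with 10 µM (final) modulator; verapamil group as reference, untreated control. Intracellular rhodamine123 read from a rhodamine123 standard curve, fluorescence taken as relative concentration. Student's t test, P < 0.05.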

With `COc1cc2c(cc1OC)CN(C(=O)CCC(=O)OCCCCOc1no[n+]([O-])c1S(=O)(=O)c1ccccc1)CC2` the IC50 [1] was 11.8 µM, the fold change (FC) [2] was 1.5 and the fold change (FC) [3] was 1.85. It also gave an IC50 [4] of 1.56 µM.

Molecule `COc1ccc(CC2c3cc(OC)c(OC)cc3CCN2C(=O)CCC(=O)OCC#CCOc2no[n+]([O-])c2S(=O)(=O)c2ccccc2)cc1OC` (stereo not given) has an IC50 [1] of 8.05 µM, a fold change (FC) [2] of 1.65 and a fold change (FC) [3] of 5.65. For the same molecule, the IC50 [4] was 0.905 µM.

In the case of `COc1cc2c(cc1OC)CN(C(=O)CCC(=O)OCCCCCCOc1no[n+]([O-])c1S(=O)(=O)c1ccccc1)CC2`, the IC50 [1] is reported as 14.6 µM, the fold change (FC) [2] is reported as 1.09 and the fold change (FC) [3] is reported as 3.2. It also gave an IC50 [4] of 1.73 µM.

Molecule `COc1cc2c(cc1OC)C(Cc1cccc3ccccc13)N(C(=O)CCC(=O)OCCOc1no[n+]([O-])c1S(=O)(=O)c1ccccc1)CC2` (stereo not given) has an IC50 [1] of 9.98 µM, a fold change (FC) [2] of 1.59 and a fold change (FC) [3] of 2.02. The IC50 [4] was 1.03 µM.

`COc1cc2c(cc1OC)CN(C(=O)CCC(=O)OCC#CCOc1no[n+]([O-])c1S(=O)(=O)c1ccccc1)CC2` showed an IC50 [1] of 8.08 µM, a fold change (FC) [2] of 1.65 and a fold change (FC) [3] of 10.1. It also gave an IC50 [4] of 0.901 µM.

`COc1cc2c(cc1OC)CN(C(=O)CCC(=O)OCCOc1no[n+]([O-])c1S(=O)(=O)c1ccccc1)CC2` showed an IC50 [1] of 12.7 µM, a fold change (FC) [2] of 1.34 and a fold change (FC) [3] of 10.7. For the same molecule, the IC50 [4] was 1.15 µM.

With `COc1ccc(CC2c3cc(OC)c(OC)cc3CCN2C(=O)CCC(=O)OCCCCOc2no[n+]([O-])c2S(=O)(=O)c2ccccc2)cc1OC` (stereo not given) the IC50 [1] was 13 µM, the fold change (FC) [2] was 1.1 and the fold change (FC) [3] was 1.88. It also gave an IC50 [4] of 1.93 µM.

Work on `COc1cc2c(cc1OC)C(Cc1cccc3ccccc13)N(C(=O)CCC(=O)OCCCCCCOc1no[n+]([O-])c1S(=O)(=O)c1ccccc1)CC2` (stereo not given) yielded an IC50 [1] of 12.3 µM, a fold change (FC) [2] of 1.35 and a fold change (FC) [3] of 5.05. It also gave an IC50 [4] of 1.6 µM.

`COc1cccc2c1C(=O)c1c(O)c3c(c(O)c1C2=O)C[C@@](O)(C(=O)CO)C[C@@H]3O[C@H]1C[C@H](N)[C@H](O)[C@H](C)O1` [DOXORUBICIN] showed an IC50 [1] of 17.8 µM.

Molecule `COc1ccc(CC2c3cc(OC)c(OC)cc3CCN2C(=O)CCC(=O)OCCCCCCOc2no[n+]([O-])c2S(=O)(=O)c2ccccc2)cc1OC` (stereo not given) has an IC50 [1] of 12.5 µM, a fold change (FC) [2] of 1.35 and a fold change (FC) [3] of 1.96. The IC50 [4] was 1.65 µM.

With `COc1cc2c(cc1OC)C(Cc1cccc3ccccc13)N(C(=O)CCC(=O)OCC#CCOc1no[n+]([O-])c1S(=O)(=O)c1ccccc1)CC2` (stereo not given) the Activity [5] was “Active”, the IC50 [1] was 7.5 µM and the fold change (FC) [2] was 1.86. The fold change (FC) [3] was 32, the IC50 [4] was 0.875 µM and the inhibition [6] was “Active”.

Molecule `COc1ccc(CCN(C)CCCC(C#N)(c2ccc(OC)c(OC)c2)C(C)C)cc1OC` (stereo not given) has a fold change (FC) [2] of 0.96 and a fold change (FC) [3] of 17.4.

In the case of `CCCCCCCCN/C(=N/C#N)N1CCc2cc(OC)c(OC)cc2C1Cc1ccc(OC)c(OC)c1` (stereo not given), the Activity [5] is reported as “inactive” and the IC50 [1] is reported as greater than 500 µM.

`COc1cc2c(cc1OC)C(COc1ccccc1)N(C(=O)CCC(=O)OCCCCOc1no[n+]([O-])c1S(=O)(=O)c1ccccc1)CC2` (stereo not given) gave an IC50 [1] of 17.5 µM, a fold change (FC) [2] of 1.06 and a fold change (FC) [3] of 1.68. It also gave an IC50 [4] of 1.5 µM.

For `COc1ccc(CC2c3cc(OC)c(OC)cc3CCN2C(=O)CCC(=O)OCCOc2no[n+]([O-])c2S(=O)(=O)c2ccccc2)cc1OC` (stereo not given), the Activity [5] was “Active”, the IC50 [1] was 11.3 µM and the fold change (FC) [2] was 1.47. The fold change (FC) [3] was 21.3, the IC50 [4] was 1.09 µM and the inhibition [6] was “Active”.

For `COc1cc2c(cc1OC)C(Cc1cccc3ccccc13)N(C(=O)CCC(=O)OCCCCOc1no[n+]([O-])c1S(=O)(=O)c1ccccc1)CC2` (stereo not given), the Activity [5] was “Active”, the IC50 [1] was 12.2 µM and the fold change (FC) [2] was 1.47. For the same molecule, the fold change (FC) [3] was 17.4, the IC50 [4] was 1 µM and the inhibition [6] was “Active”.

`COc1cc2c(cc1OC)C(COc1ccccc1)N(C(=O)CCC(=O)OCCOc1no[n+]([O-])c1S(=O)(=O)c1ccccc1)CC2` (stereo not given) gave an IC50 [1] of 10.8 µM, a fold change (FC) [2] of 1.54 and a fold change (FC) [3] of 10.7. It also gave an IC50 [4] of 1.45 µM.

For `COc1cc2c(cc1OC)C(COc1ccccc1)N(C(=O)CCC(=O)OCC#CCOc1no[n+]([O-])c1S(=O)(=O)c1ccccc1)CC2` (stereo not given), the IC50 [1] was 6.36 µM, the fold change (FC) [2] was 1.73 and the fold change (FC) [3] was 1.73. For the same molecule, the IC50 [4] was 0.892 µM.

`COc1cc2c(cc1OC)C(COc1ccccc1)N(C(=O)CCC(=O)OCCCCCCOc1no[n+]([O-])c1S(=O)(=O)c1ccccc1)CC2` (stereo not given) showed an IC50 [1] of 13.5 µM, a fold change (FC) [2] of 1.2 and a fold change (FC) [3] of 3.15. It also gave an IC50 [4] of 1.79 µM.
